In ChEMBL document CHEMBL2029334 (Bioorg Med Chem Lett, 2012):
The source made the active and inactive calls. No cut-off for these calls is given here.

Columns and labels:
[1] = molecular target: Sodium-dependent dopamine transporter (Rattus norvegicus, UniProt P23977); test: Displacement of 3H-WIN-35428 from DAT in rat striata after 120 mins
[2] = test system: Rattus norvegicus; test: Wake promoting activity in rat assessed as total time awake at 100 mg/kg, ip over a period of 3 hrs after dosing; assay type: functional; settings: route intraperitoneal
[3] = test system: Plasma; test: Cmax in rat plasma assessed as 9H-fluoren-9-ol at 116 mg/kg, ip; assay type: ADME, organism-based; parameters: dose 116 mg/kg, route intraperitoneal; settings: in vivo
Outline: (§1)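 Rats received the parent compound at 116 mg/kg ip in 0.5% methylcellulose/0.2% Tween 80. The metabolite was measured in plasma and brain over time. Cmax is given in ng/g, Tmax in h, and AUC0-t in ng h/g. Values are mean ± SEM, n = 3.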

[4] = test system: Plasma; test: Tmax in rat plasma assessed as 9H-fluoren-9-ol at 116 mg/kg, ip; assay type: ADME, organism-based; parameters: dose 116 mg/kg, route intraperitoneal; settings: in vivo; outline: as §1
[5] = test system: Plasma; test: AUC (0 to t) in rat plasma assessed as 9H-fluoren-9-ol at 116 mg/kg, ip; assay type: ADME, organism-based; parameters: dose 116 mg/kg, route intraperitoneal; settings: in vivo; outline: as §1
[6] = test system: Brain; test: Cmax in rat brain assessed as 9H-fluoren-9-ol at 116 mg/kg, ip; assay type: ADME, organism-based; parameters: dose 116 mg/kg, route intraperitoneal; settings: in vivo; outline: as §1
[7] = test system: Brain; test: Tmax in rat brain assessed as 9H-fluoren-9-ol at 116 mg/kg, ip; assay type: ADME, organism-based; parameters: dose 116 mg/kg, route intraperitoneal; settings: in vivo; outline: as §1
[8] = test system: Brain; test: AUC (0 to t) in rat brain assessed as 9H-fluoren-9-ol at 116 mg/kg, ip; assay type: ADME, organism-based; parameters: dose 116 mg/kg, route intraperitoneal; settings: in vivo; outline: as §1
[9] = test system: Plasma; test: Cmax in rat plasma assessed as 9H-fluoren-9-one at 116 mg/kg, ip; assay type: ADME, organism-based; parameters: dose 116 mg/kg, route intraperitoneal; settings: in vivo; outline: as §1
[10] = test system: Plasma; test: Tmax in rat plasma assessed as 9H-fluoren-9-one at 116 mg/kg, ip; assay type: ADME, organism-based; parameters: dose 116 mg/kg, route intraperitoneal; settings: in vivo; outline: as §1
[11] = test system: Plasma; test: AUC (0 to t) in rat plasma assessed as 9H-fluoren-9-one at 116 mg/kg, ip; assay type: ADME, organism-based; parameters: dose 116 mg/kg, route intraperitoneal; settings: in vivo; outline: as §1
[12] = test system: Brain; test: Cmax in rat brain assessed as 9H-fluoren-9-one at 116 mg/kg, ip; assay type: ADME, organism-based; parameters: dose 116 mg/kg, route intraperitoneal; settings: in vivo; outline: as §1
[13] = test system: Brain; test: Tmax in rat brain assessed as 9H-fluoren-9-one at 116 mg/kg, ip; assay type: ADME, organism-based; parameters: dose 116 mg/kg, route intraperitoneal; settings: in vivo; outline: as §1
[14] = test system: Brain; test: AUC (0 to t) in rat brain assessed as 9H-fluoren-9-one at 116 mg/kg, ip; assay type: ADME, organism-based; parameters: dose 116 mg/kg, route intraperitoneal; settings: in vivo; outline: as §1
[15] = molecular target: Cytochrome P450 2C19 (Homo sapiens, UniProt P33261); test: Inhibition of CYP2C19; assay type: ADME
[16] = species: Canis familiaris; test: Wake promoting activity in dog; assay type: functional, organism-based; settings: Canis lupus familiaris
[17] = molecular target: CYP2C19 (Homo sapiens, UniProt P33261); test: Inhibition of CYP2C19 at 10 uM; assay type: ADME
[18] = test system: Rattus norvegicus; test: Wake promoting activity in rat assessed as total time awake at 30 mg/kg, ip over a period of 3 hrs after dosing; assay type: functional; settings: route intraperitoneal
[19] = Cmax in rat plasma at 116 mg/kg, ip; assay type: ADME, organism-based; parameters: dose 116 mg/kg, route intraperitoneal
[20] = Tmax in rat plasma at 116 mg/kg, ip; assay type: ADME, organism-based; parameters: dose 116 mg/kg, route intraperitoneal
[21] = test system: Plasma; test: AUC (0 to t) in rat plasma at 116 mg/kg, ip; assay type: ADME, organism-based; parameters: dose 116 mg/kg, route intraperitoneal; settings: in vivo
[22] = Cmax in rat brain at 116 mg/kg, ip; assay type: ADME, organism-based; parameters: dose 116 mg/kg, route intraperitoneal
[23] = Tmax in rat brain at 116 mg/kg, ip; assay type: ADME, organism-based; parameters: dose 116 mg/kg, route intraperitoneal
[24] = test system: Brain; test: AUC (0 to t) in rat brain at 116 mg/kg, ip; assay type: ADME, organism-based; parameters: dose 116 mg/kg, route intraperitoneal; settings: in vivo
[25] = molecular target: Cytochrome P450 3A4 (Homo sapiens, UniProt P08684); test: Inhibition of CYP3A4; assay type: ADME
[26] = molecular target: Cytochrome P450 2D6 (Homo sapiens, UniProt P10635); test: Inhibition of CYP2D6; assay type: ADME
[27] = test system: Plasma; test: Plasma concentration in human at efficacious dose; assay type: ADME, cell-free

Chain of Cytochrome P450 2C19 (P33261 whole entry): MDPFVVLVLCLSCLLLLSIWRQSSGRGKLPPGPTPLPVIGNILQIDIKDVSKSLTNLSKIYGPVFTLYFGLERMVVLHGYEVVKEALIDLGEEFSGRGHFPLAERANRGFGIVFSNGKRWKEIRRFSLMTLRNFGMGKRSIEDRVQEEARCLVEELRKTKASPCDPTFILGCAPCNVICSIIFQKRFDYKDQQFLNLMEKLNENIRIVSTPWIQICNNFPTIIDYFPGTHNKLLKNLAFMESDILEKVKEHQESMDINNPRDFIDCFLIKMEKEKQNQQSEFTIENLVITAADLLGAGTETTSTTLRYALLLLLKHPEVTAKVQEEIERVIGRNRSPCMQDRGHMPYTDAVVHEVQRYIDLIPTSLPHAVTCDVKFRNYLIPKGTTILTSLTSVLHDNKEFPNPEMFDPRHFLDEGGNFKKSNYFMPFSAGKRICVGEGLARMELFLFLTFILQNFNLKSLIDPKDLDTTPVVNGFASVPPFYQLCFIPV
Chain of CYP2C19 (P33261 whole entry): as above
Chain of Sodium-dependent dopamine transporter (P23977 whole entry): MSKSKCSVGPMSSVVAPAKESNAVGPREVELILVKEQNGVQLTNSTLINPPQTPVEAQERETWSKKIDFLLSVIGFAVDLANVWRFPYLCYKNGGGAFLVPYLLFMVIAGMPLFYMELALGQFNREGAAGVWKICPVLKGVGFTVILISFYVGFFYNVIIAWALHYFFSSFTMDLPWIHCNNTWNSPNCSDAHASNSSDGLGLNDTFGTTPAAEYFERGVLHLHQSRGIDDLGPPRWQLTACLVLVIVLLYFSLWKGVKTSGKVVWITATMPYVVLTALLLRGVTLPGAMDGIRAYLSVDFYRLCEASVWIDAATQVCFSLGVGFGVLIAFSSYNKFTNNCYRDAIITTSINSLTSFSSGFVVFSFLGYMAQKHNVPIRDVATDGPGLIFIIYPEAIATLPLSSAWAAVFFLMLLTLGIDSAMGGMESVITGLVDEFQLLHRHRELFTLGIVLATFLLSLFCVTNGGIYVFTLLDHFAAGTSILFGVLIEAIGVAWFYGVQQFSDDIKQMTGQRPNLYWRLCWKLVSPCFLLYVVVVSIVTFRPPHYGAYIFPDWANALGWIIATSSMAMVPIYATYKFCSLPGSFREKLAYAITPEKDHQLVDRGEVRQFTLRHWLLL
Chain of Cytochrome P450 2D6 (P10635 whole entry): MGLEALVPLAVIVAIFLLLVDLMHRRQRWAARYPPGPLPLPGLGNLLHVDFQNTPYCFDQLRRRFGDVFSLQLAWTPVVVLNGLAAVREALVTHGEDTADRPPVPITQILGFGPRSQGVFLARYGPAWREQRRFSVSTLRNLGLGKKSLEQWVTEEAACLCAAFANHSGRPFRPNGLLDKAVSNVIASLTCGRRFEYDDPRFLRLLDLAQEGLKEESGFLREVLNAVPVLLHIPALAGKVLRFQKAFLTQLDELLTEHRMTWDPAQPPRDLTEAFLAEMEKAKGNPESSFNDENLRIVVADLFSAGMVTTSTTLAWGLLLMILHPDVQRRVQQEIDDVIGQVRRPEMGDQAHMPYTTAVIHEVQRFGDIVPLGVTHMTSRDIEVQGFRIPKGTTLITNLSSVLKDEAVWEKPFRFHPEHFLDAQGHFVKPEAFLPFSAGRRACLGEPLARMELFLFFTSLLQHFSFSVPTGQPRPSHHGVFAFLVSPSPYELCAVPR
Chain of Cytochrome P450 3A4 (P08684 whole entry): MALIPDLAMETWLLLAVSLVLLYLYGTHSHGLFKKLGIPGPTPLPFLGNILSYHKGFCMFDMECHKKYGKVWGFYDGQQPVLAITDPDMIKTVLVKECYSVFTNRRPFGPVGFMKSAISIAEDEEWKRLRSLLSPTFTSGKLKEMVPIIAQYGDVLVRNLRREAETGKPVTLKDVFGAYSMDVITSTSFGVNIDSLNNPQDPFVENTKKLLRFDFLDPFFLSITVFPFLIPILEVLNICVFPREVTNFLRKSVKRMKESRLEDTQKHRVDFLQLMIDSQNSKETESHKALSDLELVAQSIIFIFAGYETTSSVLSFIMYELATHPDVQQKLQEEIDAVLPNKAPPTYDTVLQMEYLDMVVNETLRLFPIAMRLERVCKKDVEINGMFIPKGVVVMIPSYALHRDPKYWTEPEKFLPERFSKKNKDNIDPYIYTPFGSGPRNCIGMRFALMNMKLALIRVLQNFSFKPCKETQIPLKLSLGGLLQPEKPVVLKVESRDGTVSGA

SMILES	IC50 [1]	Time [2]	IC50 [15]	Activity [16]	other results
OC1c2ccccc2-c2ccccc21	9 µM	163 min	–	–	Cmax [3]: 263 ng/g; Tmax [4]: 120 min; AUCt [5]: 1081 ng·h/g; Cmax [6]: 4384 ng/g; Tmax [7]: 48 min; AUCt [8]: 11639 ng·h/g
O=C1c2ccccc2-c2ccccc21	–	–	–	–	Cmax [9]: 255 ng/g; Tmax [10]: 72 min; AUCt [11]: 939 ng·h/g; Cmax [12]: 971 ng/g; Tmax [13]: 48 min; AUCt [14]: 2349 ng·h/g
C[C@H](NC(=O)C[S+]([O-])C1c2ccccc2-c2ccccc21)C(N)=O (mixture of isomers)	> 100 µM	151 min	> 100 µM	inactive	–
NC(=O)[C@H](CO)NC(=O)C[S+]([O-])C1c2ccccc2-c2ccccc21 (mixture of isomers)	> 100 µM	136 min	> 100 µM	inactive	–
NC(=O)[C@@H]1CCCN1C(=O)C[S+]([O-])C1c2ccccc2-c2ccccc21 (mixture of isomers)	> 100 µM	169 min	> 100 µM	inactive	–
NC(=O)C[S+]([O-])C1c2ccccc2-c2ccccc21 (racemic)	> 100 µM	116 min	> 100 µM	inactive	–
CC1([S+]([O-])CC(N)=O)c2ccccc2-c2ccccc21 (racemic)	> 100 µM	71 min	–	–	inhibition at 10 µM [17]: 26%
CNC(=O)C[S+]([O-])C1c2ccccc2-c2ccccc21 (racemic)	> 100 µM	83 min	–	inactive	inhibition at 10 µM [17]: 48%
O=C(C[S+]([O-])C1c2ccccc2-c2ccccc21)NCCO (racemic)	> 100 µM	167 min	> 100 µM	inactive	–
CCN(CC)C(=O)C[S+]([O-])C1c2ccccc2-c2ccccc21 (racemic)	> 100 µM	99 min	> 100 µM	inactive	–
O=C(C[S+]([O-])C1c2ccccc2-c2ccccc21)N1CCOCC1 (racemic)	> 100 µM	–	–	inactive	Time [18]: 158 min; inhibition at 10 µM [17]: 30%
O=C(C[S+]([O-])C1c2ccccc2-c2ccccc21)N1CCNCC1 (racemic)	> 100 µM	–	> 100 µM	inactive	Time [18]: 119 min
CC(=O)N1CCN(C(=O)C[S+]([O-])C2c3ccccc3-c3ccccc32)CC1 (racemic)	> 100 µM	–	> 100 µM	inactive	Time [18]: 146 min; Cmax [19]: 6290 ng/g; Tmax [20]: 48 min; AUCt [21]: 7501 ng·h/g; Cmax [22]: 416 ng/g; Tmax [23]: 48 min; AUCt [24]: 295 ng·h/g
NC(=O)CNC(=O)C[S+]([O-])C1c2ccccc2-c2ccccc21 (racemic)	> 100 µM	140 min	> 100 µM	inactive	–
NC(=O)C[S+]([O-])C(c1ccccc1)c1ccccc1 (racemic) [MODAFINIL]	–	117 min	–	inactive	inhibition (INH) [25]: Not Active; inhibition (INH) [26]: Not Active; concentration [27]: > 30 µM
